# What was measured:
# [1] = Prodrug conversion in mouse jejunum homogenate assessed as mebendazole formation by measuring remaining parent drug at 10 uM measured at 60 mins by LC-MS/MS method; assay type: ADME, tissue-based; details: in vitro, 1 h
# Procedure, shortened: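 Washed mouse jejunum diluted 10-fold in 0.1 M potassium phosphate buffer, probe-sonicated; homogenate spiked with 10 µM prodrug; triplicate aliquots at 0 and 60 min quenched with ice-cold acetonitrile plus losartan; prodrug remaining by LC-MS/MS peak-area ratio to internal standard.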
# [2] = Prodrug conversion in mouse liver microsomes assessed as mebendazole formation by measuring remaining parent drug at 10 uM measured at 60 mins by LC-MS/MS method; assay type: ADME, microsome; details: 1 h
# Procedure, shortened: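 Mouse liver microsomes (0.5 mg/mL) with 10 µM prodrug in 100 mM potassium phosphate, pH 7.4, reaction started by adding microsomes; triplicate samples at 0 and 60 min quenched with ice-cold acetonitrile containing losartan; prodrug disappearance by LC-MS/MS.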
# [3] = Prodrug conversion in naive mouse plasma assessed as mebendazole formation by measuring remaining parent drug at 10 uM measured at 60 mins by LC-MS/MS method; assay type: ADME, cell-free; details: 1 h
# Procedure, shortened: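 Prodrug spiked at 10 µM into 1 mL naive mouse plasma, incubated on orbital shaker at 37 °C; triplicate aliquots at 0 and 60 min quenched with ice-cold acetonitrile plus losartan internal standard; remaining prodrug by LC-MS/MS.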
# [4] = Solubility of the compound in 0.01 M PBS after 24 hrs by shake flask method; assay type: physicochemical; details: buffer
# [5] = Chemical stability of the compound in 0.01 M PBS at 10 uM after 60 mins by LC-MS/MS method; assay type: physicochemical; details: buffer, 1 h
# Procedure, shortened: (§1)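 Prodrug from 10 mM DMSO stock spiked to 10 µM final in preheated PBS at 37 °C; aliquots taken over 60 min, quenched with cold acetonitrile containing losartan internal standard, diluted with water, and intact prodrug measured by LC-MS/MS.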
# [6] = Prodrug conversion in CD1 mouse plasma assessed as mebendazole formation at 30 mg/kg mebendazole equivalent administered single dose via oral gavage measured at 60 mins by LC-MS/MS method; assay type: ADME, organism-based; details: in vivo, 1 h
# [7] = mouse, in vivo, po, 30 mg/kg, 0.5 h
# [8] = Chemical stability of the compound in 0.01 M PBS assessed as parent compound remaining at 10 uM after 60 mins by LC-MS/MS method; assay type: physicochemical; details: read-out: Stability; procedure, shortened: as §1
# [9] = Plasma concentration in CD1 mouse at 30 mg/kg administered single dose via oral gavage measured at 60 mins by LC-MS/MS method; assay type: ADME, organism-based
# [10] = Cmax in CD1 mouse at 1.5 mg/kg, iv at 5 mins by LC-MS/MS method; assay type: ADME, organism-based; design: dose 1.5 mg/kg, route intravenous; details: in vivo
# Procedure, shortened: (§2)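 Male CD-1 mice (25–30 g) received single IV dose 1.5 mg/kg MBZ-C dissolved just before dosing in 1% DMSO, 10% Cremophor EL, 89% saline; sacrificed by CO2 at set times; plasma extracted with acetonitrile containing losartan internal standard and MBZ measured by LC-MS/MS against naive-matrix calibration (0.001-50 nmol/g).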
# [11] = Half life in CD1 mouse at 1.5 mg/kg, iv by LC-MS/MS method; assay type: ADME, organism-based; details: in vivo; procedure, shortened: as §2
# [12] = Cmax in Beagle dog at 0.3 mg/kg, iv at 5 mins by LC-MS/MS method; assay type: ADME, organism-based, Canis lupus familiaris; design: dose 0.3 mg/kg, route intravenous; details: in vivo
# Procedure, shortened: (§3)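 Male beagle dogs (n=2) given single IV bolus of MBZ-C at 0.3 mg/kg in co-solvent vehicle (1% DMSO, 10% Cremophor EL). Jugular vein blood (~1 mL) by direct puncture at set times into sodium heparin tubes, kept on wet ice, spun 3,000 × g 5 min 4 °C, plasma stored -80 °C; MBZ quantified by LC-MS/MS.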
# [13] = Half life in Beagle dog at 0.3 mg/kg, iv by LC-MS/MS method; assay type: ADME, organism-based, Canis lupus familiaris; details: in vivo; procedure, shortened: as §3
# [14] = Tmax in CD1 mouse at 1.5 mg/kg, iv by LC-MS/MS method; assay type: ADME, organism-based; details: in vivo; procedure, shortened: as §2
# [15] = Tmax in Beagle dog at 0.3 mg/kg, iv by LC-MS/MS method; assay type: ADME, organism-based, Canis lupus familiaris; details: in vivo; procedure, shortened: as §3
# [16] = AUC (0 to t) in CD1 mouse at 1.5 mg/kg, iv by LC-MS/MS method; assay type: ADME, organism-based; details: in vivo; procedure, shortened: as §2
# [17] = AUC (0 to t) in Beagle dog at 0.3 mg/kg, iv by LC-MS/MS method; assay type: ADME, organism-based, Canis lupus familiaris; details: in vivo; procedure, shortened: as §3
# [18] = Clearance in CD1 mouse at 1.5 mg/kg, iv by LC-MS/MS method; assay type: ADME, organism-based; details: in vivo; procedure, shortened: as §2
# [19] = Clearance in Beagle dog at 0.3 mg/kg, iv by LC-MS/MS method; assay type: ADME, organism-based, Canis lupus familiaris; details: in vivo; procedure, shortened: as §3
# [20] = Volume of distribution in CD1 mouse at 1.5 mg/kg, iv by LC-MS/MS method; assay type: ADME, organism-based; details: in vivo; procedure, shortened: as §2
# [21] = Volume of distribution in Beagle dog at 0.3 mg/kg, iv by LC-MS/MS method; assay type: ADME, organism-based, Canis lupus familiaris; details: in vivo; procedure, shortened: as §3
# [22] = Cmax in CD1 mouse plasma at 30 mg/kg administered via oral gavage at 60 mins by LC-MS/MS method; assay type: ADME, organism-based; design: dose 30 mg/kg, route oral
# Procedure, shortened: (§4)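 Male CD-1 mice dosed once by oral gavage, 30 mg/kg MBZ equivalent, formulated just before dosing in 5% ethanol, 5% polysorbate 80, 90% water; plasma and brain collected at set times after CO2 euthanasia; MBZ by LC-MS/MS; AUC0-t by log-linear trapezoidal rule; brain/plasma ratio as ratio of mean AUC0-t values.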
# [23] = Tmax in CD1 mouse plasma at 30 mg/kg administered via oral gavage by LC-MS/MS method; assay type: ADME, organism-based; procedure, shortened: as §4
# [24] = AUC (0 to t) in CD1 mouse plasma at 30 mg/kg administered via oral gavage by LC-MS/MS method; assay type: ADME, organism-based; procedure, shortened: as §4
# [25] = Oral bioavailability in CD1 mouse plasma at 30 mg/kg administered via gavage by LC-MS/MS method; assay type: ADME, organism-based
# [26] = Cmax in CD1 mouse brain at 30 mg/kg administered via oral gavage at 60 mins by LC-MS/MS method; assay type: ADME, organism-based; design: dose 30 mg/kg, route oral; details: in vivo, 1 h; procedure, shortened: as §4
# [27] = Tmax in CD1 mouse brain at 30 mg/kg administered via oral gavage by LC-MS/MS method; assay type: ADME, organism-based; procedure, shortened: as §4
# [28] = AUC (0 to t) in CD1 mouse brain at 30 mg/kg administered via oral gavage by LC-MS/MS method; assay type: ADME, organism-based; details: in vivo; procedure, shortened: as §4
# [29] = Ratio of drug level in brain to plasma in CD1 mouse at 30 mg/kg administered via oral gavage by LC-MS/MS method; assay type: ADME, organism-based; details: brain and plasma, read-out: BPR; procedure, shortened: as §4
# [30] = Cmax in Beagle dog at […], po measured at 2 hrs by LC-MS/MS method; assay type: ADME, organism-based, Canis lupus familiaris; design: dose 2.5 mg/kg, route oral; details: in vivo
# [31] = Tmax in Beagle dog at […], po by LC-MS/MS method; assay type: ADME, organism-based, Canis lupus familiaris; details: in vivo
# [32] = AUC (0 to t) in Beagle dog at […], po by LC-MS/MS method; assay type: ADME, organism-based, Canis lupus familiaris; details: in vivo
# [33] = Oral bioavailability in Beagle dog at […] by LC-MS/MS method; assay type: ADME, organism-based, Canis lupus familiaris; details: in vivo
# [34] = Oral bioavailability in human at 1.7 ug; assay type: ADME, organism-based; details: in vivo
# [35] = Oral bioavailability in human at 1.18 ug; assay type: ADME, organism-based; details: in vivo
smiles,measurement,setting,value
COC(=O)Nc1nc2cc(C(=O)c3ccccc3)ccc2n1COP(=O)(O)O,Stability,[1],35%
same,Stability,[2],100%
same,Stability,[3],62%
same,solubility,[4],Soluble
same,Stability,[5],Stable
same,Drug metabolism,[6],8.53 nmol/mL
COC(=O)Nc1nc2cc(C(=O)c3ccccc3)ccc2n1COC(=O)CNC(=O)[C@H](CC(C)C)NC(C)=O,Stability,[1],18%
same,Stability,[2],29%
same,Stability,[3],0%
same,solubility,[4],Soluble
same,Stability,[5],Stable
same,Drug metabolism,[6],8.72 nmol/mL
COC(=O)Nc1nc2cc(C(=O)c3ccccc3)ccc2n1COC(=O)OC[C@H]1OC(O)[C@H](O)[C@@H](O)[C@@H]1O (some centres not stated),Stability,[1],4%
same,Stability,[2],27%
same,Stability,[3],18%
same,solubility,[4],Soluble
same,Stability,[5],Stable
COC(=O)Nc1nc2cc(C(=O)c3ccccc3)ccc2n1COC(=O)OC(C)C,solubility,[4],Soluble
same,Stability,[5],Stable
COC(=O)Nc1nc2cc(C(=O)c3ccccc3)ccc2n1COP(=O)(O)OCOC(=O)OC(C)C,Stability,[1],1%
same,Stability,[2],14%
same,Stability,[3],73%
same,Stability,[5],Stable
same,Drug metabolism,[6],10.35 nmol/mL
same,Cmax,[7],12.2 µM
COC(=O)Nc1nc2cc(C(=O)c3ccccc3)ccc2n1COC(=O)CC[C@H](N)C(=O)O,solubility,[4],Soluble
same,"remaining at 1 h, 10 µM",[8],0%
COC(=O)Nc1nc2cc(C(=O)c3ccccc3)ccc2n1COC(=O)CCC(=O)O,Stability,[1],30%
same,Stability,[2],24%
same,Stability,[3],78%
same,solubility,[4],Soluble
same,Stability,[5],Stable
COC(=O)Nc1nc2ccc(C(=O)c3ccccc3)cc2[nH]1 [MEBENDAZOLE],Stability,[1],100%
same,Stability,[2],100%
same,Stability,[3],100%
same,concentration at 1 h,[9],2.86 µM
same,Cmax,[10],5.3 µM
same,half-life,[11],43.8 min
same,Cmax,[12],2.2 µM
same,half-life,[13],43.2 min
same,Tmax,[14],4.98 min
same,Tmax,[15],4.98 min
same,AUC(0-t),[16],2.7 µM·h
same,AUC(0-t),[17],0.9 µM·h
same,clearance,[18],27.4 mL/min/kg
same,clearance,[19],22.2 mL/min/kg
same,Vd,[20],1.4 L/kg
same,Vd,[21],1.3 L/kg
same,Cmax,[22],5.1 µM
same,Tmax,[23],60 min
same,AUC(0-t),[24],12.9 µM·h
same,bioavailability,[25],24%
same,Cmax,[26],5.1 nmol/g
same,Tmax,[27],60 min
same,AUCt,[28],13.1 nmol·h/g
same,Kp,[29],1
same,Cmax at 2 h,[30],0.2 µM
same,Tmax,[31],120 min
same,AUC(0-t),[32],0.8 µM·h
same,bioavailability,[33],11%
same,bioavailability,[34],17%
same,bioavailability,[35],22%
